The series in a line: Toxicity liver stage against HepG2, at 10uM. In kind it is cell-based. Details: test concentration 10 uM, cell line HepG2-A16-CD81EGFP. The settings on record: human, HepG2-A16-CD81EGFP cells; read-out: INHIBITION
A digest of the protocol:
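Uninfected HepG2-A16-CD81EGFP cells, 3 × 10^3 per well, 1536-well, plated on prespotted compound at 10 μM final, parasite-free screening media added to match infected plates; puromycin 10 μM positive, DMSO 0.5% negative; run in parallel with 48 h PbLuc assay at 37 °C, 5% CO2; viability by CellTiter-Glo luminescence, normalized to controls.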
Consider `O=C(N1CCOCC1)n1cnc2ccccc21`, for which the cytotoxicity at 10 µM was -3.11%.
Then `Cc1ccc(Cl)cc1N1CCN(CC(=O)NC(C)c2ccco2)CC1` (stereo unspecified), with 5.89%; and `COCCOc1ccc(C(=O)N[C@@H]2CNCCC[C@H]2O)cc1`, with 4.67%; and `CC1(C)[C@H](Cc2cc(CO)on2)C[C@@H]1N(CC1CC1)CC1CC1`, with 3.82%.
Then `COc1ccc(CN2C[C@@H]3OCC(=O)N(Cc4nccn4C)[C@@H]3C2)cc1`, with 4.24%; and `CC(C)NC(=O)COc1cccc(-c2nc(C(C)C)no2)c1`, with -5.77%.
As for `CCC(=O)NC(c1cccnc1)c1cc(C)ccc1C` (stereo unspecified), the figure is -2.8%; as for `CC(C)[C@H](NC(=O)Cn1nc2c(cc1=O)CCCC2)C(=O)O`, 1.85%.
As for `CN1C(=O)C2(CCN(C(=O)C3CCOCC3)CC2)c2ccccc21`, the cytotoxicity at 10 µM was 2.5%.
For `CCN1C(=O)CCC12CCN(C(=O)c1ccco1)CC2`, the cytotoxicity at 10 µM is -3.66%.
Then `CC(=O)NCC(=O)N1CCC2(CC1)C(=O)N(CC1CC1)c1ccccc12`, with -4.1%; and `CC(C)N(C)Cc1cnc2n1CCN(Cc1cccc(C#N)c1)C2`, with 7.48%.
Consider `CCOCC1CN(C(=O)C2=CCCC2)Cc2cnn(C)c21` (stereo unspecified), for which the cytotoxicity at 10 µM is 1.49%.
Take `COC(=O)CC1CCN(C(=O)c2ccc(-n3nnnc3C)cc2)CC1`: the cytotoxicity at 10 µM was -6.72%.
Then `O=C(NCCN1CCCCC1)c1nc(-c2ccc3cc[nH]c3c2)no1`, with -8.54%; and `Cn1cc(I)c(C(=O)NCCCn2cc(Br)cn2)n1`, with 6.54%.
Then `CCn1nccc1CNC(=O)NC1CCCCC1`, with -27.5%.
Take `O=C(C1CC1)N1C[C@H]2CCCN(S(=O)(=O)c3cccc(F)c3)[C@H]2C1`: the cytotoxicity at 10 µM is 5.11%.
Then `CNc1cccc(CC2COCCN(C(=O)c3cnn(C)c3)C2)n1` (stereo unspecified), with 2.64%.
`CC(C)N1CCC(Cn2cc(C(N)=O)cn2)CC1`: the cytotoxicity at 10 µM stood at 6.39%.
As for `CC(=O)N1CCn2c(nnc2C2CCCCN2Cc2ccccc2Cl)C1` (stereo unspecified), the figure is 10.6%.
On to `O=C1CO[C@H]2CN(Cc3cccc4[nH]ccc34)C[C@@H]2N1C1CCOCC1`, for which the cytotoxicity at 10 µM is -17.3%.
As for `Nc1nccnc1C1CN(C(=O)c2cnc(C3CC3)nc2)CCO1` (stereo unspecified), the figure is -27%.
Then `CC(=O)N1CCCC(c2ncncc2-c2ccncc2)C1` (stereo unspecified), with -15.3%; and `CN1CCCCC1c1ncc2c(n1)CCN(CCCc1ccccc1)C2` (stereo unspecified), with -30.5%; and `c1cc(CN2CCCC(c3nnc(-c4cnccn4)o3)C2)ccn1` (stereo unspecified), with -9.14%.
For the molecule `CN(C)Cc1ccnc(NS(=O)(=O)Cc2cccc(F)c2)c1`, the cytotoxicity at 10 µM came out at 1.76%.
Then `Cc1noc(C)c1CN(C)C(=O)C1CCN(S(N)(=O)=O)CC1`, with 7.47%; and `CC(C)(C)n1ncc(C(=O)NCCCC(N)=O)c1C(F)(F)F`, with 8.85%; and `CC1CCN(c2ccc(C(=O)N3CCCC3c3ccc[nH]3)cn2)CC1` (stereo unspecified), with 2.84%.
Then `COC(=O)c1ccc(N(C(=O)c2cscn2)C(C)C)c(C)c1`, with 1.7%; and `Cc1c(COc2ccccc2)cccc1NC(=O)N1CC[C@H](O)C1`, with 13.7%; and `Fc1ccc(CNCCn2cccn2)cc1F`, with -8.01%.
Then `COc1cc(C(C)NCc2cscn2)ccc1SC(F)F` (stereo unspecified), with 0.762%; and `CCC(=O)NCC(=O)NC(Cc1ccccc1)c1sccc1C` (stereo unspecified), with 9.25%; and `Cc1cc(NC(=O)c2nc(N3CCCC3)ncc2Cl)ccc1Br`, with -7.2%.
In the case of `O=C(c1cc2c([nH]c1=O)CCC2)N1CCCC1c1ccccn1` (stereo unspecified), the cytotoxicity at 10 µM is -3.18%.
As for `CC(C)OCCSc1nnnn1C1CCOCC1`, the figure is -0.494%; as for `CC(c1ccc(C(F)(F)F)cc1)N1CCN(CCS(C)(=O)=O)CC1` (stereo unspecified), 3.25%.
As to `CCSc1cc(C(=O)NCCNC(=O)Cc2ccccc2)ccn1`, the cytotoxicity at 10 µM was -6.41%.
Then `Cc1cc(NC2CCc3ncnn3C2)n2nc(C(F)(F)F)nc2n1` (stereo unspecified), with 2.93%; and `COc1cc(CNCCNC(=O)c2ccc(O)cc2)ccc1SC`, with 9.72%; and `CCn1cc(S(=O)(=O)NC(CO)Cc2ccccc2)cn1` (stereo unspecified), with 6.07%.
Turning to `CCc1nc(CNC2CCCCNC2=O)cs1` (stereo unspecified), the cytotoxicity at 10 µM was 8.74%.
Then `Cc1ccc(CNCc2c[nH]nc2C(C)(C)C)c(OC2CCOC2)c1` (stereo unspecified), with 13.8%; and `N#Cc1ccc(N2CCN(c3cnccn3)CC2)c(C(F)(F)F)c1`, with 46.6%; and `NS(=O)(=O)c1cnn(CCC(=O)N(C2CCCCC2)C2CC2)c1`, with -0.157%.
As for `CCS(=O)(=O)NC(CCSC)C(=O)Nc1cccc(C)c1C` (stereo unspecified), the figure is -2.51%; as for `CCOCCN1CCN(CCOCC(F)(F)F)CC1`, 1.83%; as for `Cc1cccc(C)c1CCNC(=O)N1CCCC2(C1)OCCO2`, -3.47%.
Then `Cc1ccc(N2CCC3(CCN(C(N)=O)CC3)CC2)nn1`, with 1.62%; and `CC(C)(C)NC(=O)CN1CCCC(c2ccc(C(=O)O)cc2)C1` (stereo unspecified), with -6.17%; and `Cc1cnn(C2(C(=O)O)CCN(c3ccnc4cc(Cl)ccc34)CC2)c1`, with -6.07%.
As for `CSc1ccc(-c2nc(CN3CCCC(CNC(C)=O)C3)c(C)o2)cc1` (stereo unspecified), the cytotoxicity at 10 µM came to 2.32%.
Then `COc1ccc(CCn2ccnc2-c2cc3n(n2)CCCNC3)cc1`, with 8.07%; and `O=C1CC(C(=O)O)C2(CCN(C(=O)Nc3ccccc3Cl)CC2)N1` (stereo unspecified), with 2.14%.
As for `CSCCCN1C[C@H](NC(=O)c2ccc(C#N)nc2)[C@@H](C2CC2)C1`, the figure is 2.72%; as for `CCc1cc(NCC(O)CN2CCCCC2)ncn1` (stereo unspecified), -0.714%; as for `CC[C@H]1COCCN1C(=O)c1cnc(-c2ccccc2)nc1C`, 2.84%.
With `CC(C)c1cc(C(=O)N2CCN(CC3CC3)[C@@H]3CS(=O)(=O)C[C@@H]32)no1`, the cytotoxicity at 10 µM is -2.19%.
As for `O=C1CCCc2occ(C(=O)N3CCCC(O)(CO)C3)c21` (stereo unspecified), the figure is -10.1%; as for `Cc1[nH]ccc1C(=O)N[C@H]1CN(S(C)(=O)=O)C[C@@H]1C1CC1`, 3.28%.
Then `c1cc2c(cc1-n1nc(C3CC3)nc1-c1csnn1)OCCO2`, with 9.46%; and `CC1CCN(CCCNS(=O)(=O)Cc2ccccc2F)CC1`, with -8.79%.
Consider `CCCS(=O)(=O)N1CCN(c2cc(-n3cnc(C)c3C)ncn2)CC1`, for which the cytotoxicity at 10 µM amounted to 5.54%.
Then `CN(C)C[C@@H]1CN(C(=O)Cc2cccc(O)c2)C[C@@H]1CO`, with 1.92%; and `Cc1cc(O)nc(C2CCCN(Cc3ccncc3)C2)n1` (stereo unspecified), with -2.81%.
Then `Cc1cc2cc(C(=O)N3CC[C@H](O)[C@]4(CCCO4)C3)ccc2o1`, with 1.01%; and `Cc1cccnc1C(=O)N1CCCCC1c1[nH]ncc1S(C)(=O)=O` (stereo unspecified), with 5.92%.
Regarding `CC(C)CN1CC(C(=O)NCc2ccnc(-n3cccn3)c2)CC1=O` (stereo unspecified), the cytotoxicity at 10 µM was -5.48%.
Then `Cn1ccc(CN2CCC(CC(=O)NC3CCCC3)CC2)cc1=O`, with -16.8%; and `c1ccc(COc2ccccc2CNC2CCc3ncnn3C2)cc1` (stereo unspecified), with -10.2%; and `Cc1cc(CN(C)C(=O)NC2CCN(c3ncccn3)CC2)no1`, with -12.8%.
Then `Cc1cc(C)n(CC2CCCN2C(=O)CCc2ccco2)n1` (stereo unspecified), with -3.75%; and `Cc1nc(CNCC2CN(C3CC3)CCO2)cs1` (stereo unspecified), with -10.1%; and `Cc1cc(C(=O)N2CCCC(n3ccnc3)C2)c(C)n1C1CC1` (stereo unspecified), with 1.19%.
As for `Cc1noc(Cl)c1CC(=O)N1CCCC(n2cccn2)C1` (stereo unspecified), the figure is -6.14%; as for `CN(Cc1nnc(C2CC2)n1C)C1CCN(Cc2ccc(F)cc2)C1` (stereo unspecified), -7.17%; as for `COc1ccc(CNCc2ccnc(N3CCOCC3)c2)cc1OC`, 1.64%.
`CN1CCOC(CNC(=O)CCCOCCc2ccccc2)C1` (stereo unspecified): the cytotoxicity at 10 µM was -3.56%.
Then `CC(C)c1noc(CCCC(=O)N2CCC(Cc3cccnc3)CC2)n1`, with -5.43%; and `Cc1cc(CN(C)C(=O)NCc2cccc(N3CCCC3=O)c2)no1`, with -12.4%; and `COCCOc1ccc(NC(=O)C2CCCN(C(N)=O)C2)cn1` (stereo unspecified), with -8.9%.
Then `Cc1cccc(-c2nc(CN(Cc3cccs3)CC3CCCO3)no2)c1` (stereo unspecified), with -3.01%.
Then `CS(=O)(=O)N1CCC(NC(=O)COc2ccc(Cl)c(Cl)c2)CC1`, with -6.46%; and `CCN(Cc1nc2c(cnn2C)c(=O)[nH]1)c1cccc(Cl)c1`, with 1.18%; and `Cc1nc(CN(C)C2CCN(Cc3ccc4c(c3)OCCO4)C2)no1` (stereo unspecified), with -4.79%.
Turning to `Fc1ccc(-c2cnc(C3CCCN3)cn2)cc1` (stereo unspecified), the cytotoxicity at 10 µM is -2.79%.
On to `O=C(Nc1cnccn1)[C@H]1CO[C@H]2CCN(c3ncc(F)cn3)C[C@H]2C1`, for which the cytotoxicity at 10 µM was found to be 1.2%.
Then `Cc1cnc(N2CC3(CCN(Cc4cccnc4)C3)C2)nc1`, with -2.36%.
Then `CC(C)CN1CCC2(C=C(C(=O)NC3CC3)c3ccccc32)CC1`, with 1.11%.
For the molecule `CN(C)[C@@H]1CCN(c2ncccn2)[C@H]1Cc1ccncc1`, the cytotoxicity at 10 µM is -17.9%.
As for `O=C1COC2(CCN(Cc3cccs3)CC2)CN1c1ccccc1`, the figure is -4.63%; as for `Cn1cc(N2CCC3(CCN(Cc4cccnc4)C3)C2=O)cn1` (stereo unspecified), 3.63%; as for `Cc1noc(C)c1CN1CC[C@@H]2O[C@@H](COCC(C)C)CC[C@@H]21`, -0.125%.
As for `Cc1ccoc1C1=NNC(=CN2CCCC(Cn3cncn3)C2)O1` (stereo unspecified), the figure is -2.07%.

The record behind these values is ChEMBL document CHEMBL4513216, “Probing the Open Global Health Chemical Diversity Library for Multistage-Active Starting Points for Next-Generation Antimalarials” (ACS Infect Dis, 2020).
